Measurements as given in article PMC3983950 (Journal of medicinal chemistry, 2012).
Like-named read-outs stand apart in the source and are kept apart here.

Key:
[1] = biological target: T1, ABCG2 (Homo sapiens, UniProt Q9UNQ0); type: cell-based; conditions: for class: ranked by apparent affinity and maximal extent of inhibition; for ABCG2 inhibition (in words): at 2 and 10 µM
T1 sequence (Q9UNQ0 1-655): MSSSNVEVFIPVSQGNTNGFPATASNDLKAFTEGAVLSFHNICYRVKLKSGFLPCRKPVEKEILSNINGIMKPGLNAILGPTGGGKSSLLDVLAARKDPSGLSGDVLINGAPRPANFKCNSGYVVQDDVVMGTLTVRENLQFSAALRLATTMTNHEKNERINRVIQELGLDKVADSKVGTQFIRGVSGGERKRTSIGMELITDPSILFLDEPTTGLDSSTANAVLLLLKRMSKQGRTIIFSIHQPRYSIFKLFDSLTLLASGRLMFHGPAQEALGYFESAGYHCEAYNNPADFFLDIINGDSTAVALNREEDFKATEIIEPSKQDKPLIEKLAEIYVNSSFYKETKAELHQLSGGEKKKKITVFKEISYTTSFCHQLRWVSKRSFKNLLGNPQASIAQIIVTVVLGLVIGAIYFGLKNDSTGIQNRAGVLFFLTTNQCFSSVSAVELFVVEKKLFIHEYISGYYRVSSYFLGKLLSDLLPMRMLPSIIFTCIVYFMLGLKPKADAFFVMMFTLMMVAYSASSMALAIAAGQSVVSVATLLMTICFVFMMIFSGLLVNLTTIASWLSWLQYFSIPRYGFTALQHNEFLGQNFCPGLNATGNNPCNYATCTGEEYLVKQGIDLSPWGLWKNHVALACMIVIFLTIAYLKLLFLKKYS

[2] = test system: HEK293-ABCG2 and HEK293-pcDNA3.1 cells; assay: Cytotoxicity, MTT colorimetric assay, 72 h; type: cell-based, human; conditions: for IG50 (cytotoxicity, µM): concentration producing 50% inhibition of cell growth, MTT, 72 h
How it was run: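 HEK293-ABCG2 and empty-vector HEK293-pcDNA3.1 cells (DMEM high glucose, 10% FBS, 0.75 mg/mL G418) seeded at 1 × 10^4 cells/well, attached 24 h at 37 °C, 5% CO2. Exposed 72 h to various concentrations of test compound (DMSO stock diluted in medium). MTT (5 mg/mL solution) added for 4 h, formazan dissolved in DMSO, A570 read. Triplicates; viability relative to 0.1% DMSO control (100%).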

class ([1]; Table 1)	SMILES	further results
3	COc1cccc(/C=C/C(=O)c2c(OC)cccc2OC)c1 [Compound 3]	–
3	CCOc1cccc(OCC)c1C(=O)/C=C/c1ccc(OC)cc1OC [Compound 11]	–
3	COc1cc(OC)c(OC)cc1/C=C/C(=O)c1c(OC)cccc1OC [Compound 7]	–
3	CCOc1cccc(OCC)c1C(=O)/C=C/c1c(OC)cccc1OC [Compound 10]	ABCG2 inhibition (in words) [1]: especially low, if any, inhibition
3	COc1cc(OC)c(/C=C/C(=O)c2c(OC)cccc2OC)c(OC)c1 [Compound 5]	–
3	COc1ccc(/C=C/C(=O)c2c(OC)cc(OC)cc2OC)c(OC)c1 [Compound 14]	–
3	CCOc1cccc(OCC)c1C(=O)/C=C/c1c(OC)cc(OC)cc1OC [Compound 9]	–
3	COc1cccc(OC)c1/C=C/C(=O)c1ccccc1 [Compound 17]	ABCG2 inhibition (in words) [1]: especially low, if any, inhibition
3	COc1cc(OC)c(C(=O)/C=C/c2c(OC)cccc2OC)c(OC)c1 [Compound 15]	ABCG2 inhibition (in words) [1]: especially low, if any, inhibition
3	COc1cccc(OC)c1C(=O)/C=C/c1ccccc1 [Compound 1]	–
3	COc1cc(/C=C/C(=O)c2c(OC)cccc2OC)cc(OC)c1OC [Compound 8]	ABCG2 inhibition (in words) [1]: low inhibition
3	COc1cccc(OC)c1/C=C/C(=O)c1c(OC)cccc1OC [Compound 4]	–
3	COc1cc(O)c(C(=O)/C=C/c2ccccc2OC)c(OC)c1 [Compound 30]	–
3	COc1ccc(/C=C/C(=O)c2c(OC)cccc2OC)c(OC)c1OC [Compound 6]	ABCG2 inhibition (in words) [1]: no inhibition at all
3	COc1ccccc1/C=C/C(=O)c1c(OC)cccc1OC [Compound 2]	–

The remaining lines, values behind:

SMILES	class ([1]; Table 1)	further results
COc1ccc(/C=C/C(=O)c2cn(C)c3ccccc23)c(OC)c1 [Compound 35]	–	class ([1]; Table 2): 3
COc1cccc(/C=C/C(=O)c2c(O)cc(OC)cc2OC)c1 [Compound 31]	1 (Class 1 included high-affinity inhibitors (IC50 < 1 µM) producing a complete inhibition at both 2 and 10 µM)	IG50 (cytotoxicity, µM) [2]: 10.0 ± 2.1 µM
COc1ccc(C(=O)/C=C/c2cn(C)c3ccccc23)c(OC)c1 [Compound 40]	–	class ([1]; Table 2): 3
COc1cc(/C=C/C(=O)c2c(O)cc(OC)cc2OC)cc(OC)c1 [Compound 28]	1 (Class 1 included high-affinity inhibitors (IC50 < 1 µM) producing a complete inhibition at both 2 and 10 µM)	IG50 (cytotoxicity, µM) [2]: 6.0 ± 0.4 µM
COc1cc(OC)c(/C=C/C(=O)c2cn(C)c3ccccc23)c(OC)c1 [Compound 37]	–	IG50 (cytotoxicity, µM) [2]: 4.0 ± 0.2 µM; class ([1]; Table 2): 1 (Class 1 included high-affinity inhibitors (IC50 < 1 µM) producing a complete inhibition at both 2 and 10 µM)
COc1ccc(C(=O)/C=C/c2cc(OC)ccc2OC)c(O)c1 [Compound 23]	2 (Class 2 comprised high-affinity inhibitors producing an incomplete maximal inhibition (limited to 50–75%))	–
COc1cc(OC)c(/C=C/C(=O)c2c(O)cc(OC)cc2OC)c(OC)c1 [Compound 32]	3	–
COc1ccc(/C=C/C(=O)c2ccc(OC)cc2OC)c(OC)c1 [Compound 12]	2 (Class 2 comprised high-affinity inhibitors producing an incomplete maximal inhibition (limited to 50–75%))	–
COc1cc(O)c(C(=O)/C=C/c2ccccc2)c(OC)c1 [Compound 29]	2 (Class 2 comprised high-affinity inhibitors producing an incomplete maximal inhibition (limited to 50–75%))	–
COc1cc(O)c(C(=O)/C=C/c2ccc(OC)c(OC)c2OC)c(OC)c1 [Compound 34]	3	–
COc1cc(OC)c(C(=O)/C=C/c2cn(C)c3ccccc23)c(OC)c1 [Compound 42]	–	class ([1]; Table 2): 3; ABCG2 inhibition (in words) [1]: especially low, if any, inhibition
COc1cc(OC)c(/C=C/C(=O)c2cn(C)c3ccc(OC)cc23)c(OC)c1 [Compound 39]	–	fold lower IG50 than compounds 27 and 38 [2]: 50 fold; IG50 (cytotoxicity, µM) [2]: 1.0 ± 0.1 µM; class ([1]; Table 2): 1 (Class 1 included high-affinity inhibitors (IC50 < 1 µM) producing a complete inhibition at both 2 and 10 µM)
Cn1cc(/C=C/C(=O)c2cn(C)c3ccccc23)c2ccccc21 [Compound 44, 1,3-diindolylpropenone]	–	class ([1]; Table 2): 3
COc1cccc(OC)c1C(=O)/C=C/c1cn(C)c2ccccc12 [Compound 43]	–	class ([1]; Table 2): 3; ABCG2 inhibition (in words) [1]: especially low, if any, inhibition
COc1ccc(C(=O)/C=C/c2ccc(OC)cc2OC)c(O)c1 [Compound 26]	2 (Class 2 comprised high-affinity inhibitors producing an incomplete maximal inhibition (limited to 50–75%))	–
CCOc1cc(OCC)c(/C=C/C(=O)c2c(OCC)cc(OCC)cc2OCC)c(OCC)c1 [Compound 16]	2 (Class 2 comprised high-affinity inhibitors producing an incomplete maximal inhibition (limited to 50–75%))	–
COc1cc(O)c(C(=O)/C=C/c2cc(OC)c(OC)c(OC)c2)c(OC)c1 [Compound 33]	2 (Class 2 comprised high-affinity inhibitors producing an incomplete maximal inhibition (limited to 50–75%))	–
COc1ccc(C(=O)/C=C/c2ccc(OC)c(OC)c2)c(O)c1 [Compound 20]	2 (Class 2 comprised high-affinity inhibitors producing an incomplete maximal inhibition (limited to 50–75%))	–
COc1ccc(C(=O)/C=C/c2c(OC)cccc2OC)c(O)c1 [Compound 25]	2 (Class 2 comprised high-affinity inhibitors producing an incomplete maximal inhibition (limited to 50–75%))	–
COc1cc(/C=C/C(=O)c2ccc(OC)cc2O)cc(OC)c1 [Compound 18]	2 (Class 2 comprised high-affinity inhibitors producing an incomplete maximal inhibition (limited to 50–75%))	–
COc1cccc(OC)c1/C=C/C(=O)c1cn(C)c2ccccc12 [Compound 38]	–	class ([1]; Table 2): 1 (Class 1 included high-affinity inhibitors (IC50 < 1 µM) producing a complete inhibition at both 2 and 10 µM)
COc1cc(/C=C/C(=O)c2cn(C)c3ccccc23)cc(OC)c1OC [Compound 36]	–	class ([1]; Table 2): 3
COc1cc(O)c(C(=O)/C=C/c2c(OC)cccc2OC)c(OC)c1 [Compound 27]	1 (Class 1 included high-affinity inhibitors (IC50 < 1 µM) producing a complete inhibition at both 2 and 10 µM)	–
COc1cc(OC)c(/C=C/C(=O)c2c(OC)cc(OC)cc2OC)c(OC)c1 [Compound 13]	3	–
